Data as given in BindingDB's records for doi:10.1016/j.bmc.2018.07.042 (Human Biomolecular Research Institute, 2018).

Target: T1, Cellular tumor antigen p53 (Homo sapiens, UniProt P04637)
Experiment: Activation of p53 in human MCF7 cell lysates assessed as increase in total p53 protein level by Western blot analysis

T1 sequence (P04637 whole entry): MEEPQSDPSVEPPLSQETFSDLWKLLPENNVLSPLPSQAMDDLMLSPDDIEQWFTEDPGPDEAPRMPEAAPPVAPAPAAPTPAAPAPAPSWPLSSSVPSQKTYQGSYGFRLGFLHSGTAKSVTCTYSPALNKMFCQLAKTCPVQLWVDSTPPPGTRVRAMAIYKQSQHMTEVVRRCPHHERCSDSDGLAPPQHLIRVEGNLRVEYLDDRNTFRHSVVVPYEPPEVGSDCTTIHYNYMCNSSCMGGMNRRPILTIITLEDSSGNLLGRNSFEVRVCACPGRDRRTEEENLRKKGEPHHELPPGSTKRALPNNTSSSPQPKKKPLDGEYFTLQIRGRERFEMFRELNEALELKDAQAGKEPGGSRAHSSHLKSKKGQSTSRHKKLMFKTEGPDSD

Q: Which EC50 does the source give for `CN1CCN(S(=O)(=O)c2ccc(N3CCCC3=O)cc2)c2ccccc21` here?
A: The EC50 was 18 nM.

Target: T1, Cellular tumor antigen p53
Experiment: Induction of p53 transcriptional activity (unknown origin) expressed in HEK293 cells coexpressing TK-driven Rluc after 20 to 22 hrs by luciferase reporter gene assay
Summary of the method: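 Transient transfection of HEK-293 cells with a p53-Luc vector (13x p53-binding consensus response element) plus TK-driven Renilla luciferase for normalization. Protocol was as for the Wnt reporter, but final serum was 2.5%. Cells were treated or given DMSO for 20-22 h in triplicate. Firefly/Renilla signal relative to DMSO was fit by nonlinear regression for […].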

Q: `O=S(=O)(c1ccc(-n2cncn2)cc1)N1CCCc2ccccc21` was tested. Which EC50 did it give?
A: Its EC50 is greater than 5000 nM.

Q: How did the EC50 turn out when `O=C1CCCN1c1ccc(S(=O)(=O)N2CCCc3ccccc32)cc1` was run?
A: Its EC50 is 12 nM.

Q: `COc1ccc2c(c1)N(C)CCN2S(=O)(=O)c1ccc(N2CCCC2=O)cc1` was tested. Which EC50 did it give?
A: The EC50 was 4 nM.

Q: For `CN1CCN(S(=O)(=O)c2ccc(N3CCCC3=O)cc2)c2ccccc21`, which EC50 is on record?
A: The EC50 was 2 nM.

Q: With `Cc1ccc2c(c1)CCCN2S(=O)(=O)c1ccc(N2CCCC2=O)cc1` as the molecule, how does the EC50 read?
A: The EC50 was 4 nM.

Q: Which EC50 does the source give for `CC(C)(C)c1ccc2c(c1)CCCN2S(=O)(=O)c1ccc(N2CCCC2=O)cc1` here?
A: Its EC50 is 152 nM.

Q: Which EC50 does the source give for `CN1CCN(S(=O)(=O)c2ccc(N3CCC=N3)cc2)c2ccccc21` here?
A: The EC50 was 74 nM.

Q: Which EC50 does the source give for `CCCN(c1ccccc1)S(=O)(=O)c1ccc(N2CCCC2=O)cc1` here?
A: The EC50 was 158 nM.

Q: Which EC50 does the source give for `CN1CCN(S(=O)(=O)c2ccc(N3CCCC3)cc2)c2ccccc21` here?
A: The EC50 was 65 nM.

Q: With `COc1ccc2c(c1)CCCN2S(=O)(=O)c1ccc(N2CCCC2=O)cc1` as the molecule, how does the EC50 read?
A: Its EC50 is 9 nM.
